Broadly, the MIC is the least concentration at which growth counts as inhibited. Read a low MIC as a more susceptible organism.

Converted amounts (≈) assume the structure as drawn.

14 compounds from ChEMBL document CHEMBL1141798, “Antitubercular constituents from the stem wood of Cinnamomum kotoense” (2005) can be followed below.

The test relates to Mycobacterium tuberculosis. The experiment in a line: Antitubercular activity against Mycobacterium tuberculosis 90-221387. The test is classed as functional. The procedure, abridged:
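Agar proportion method on Middlebrook 7H10 with OADC; compounds serially diluted into molten agar (50-56 °C) to final 100 to 0.8 µg/mL. Inoculum from colonies in 7H9 broth, adjusted to McFarland no. 1, diluted 10-2; 33 µL spotted per quadrant. Incubated 35 °C, 10% CO2, 2 weeks; MIC = lowest concentration completely inhibiting growth.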
On to `CO[C@H]1/C=C/O[C@@]2(C)Oc3c(C)c(O)c4c(O)c(c(/C=N/N5CCN(C)CC5)c(O)c4c3C2=O)NC(=O)/C(C)=C\C=C\[C@H](C)[C@H](O)[C@@H](C)[C@@H](O)[C@@H](C)[C@H](OC(C)=O)[C@@H]1C` [RIFAMPIN], for which the MIC came to 0.24 µM (≈ 0.198 µg/mL).
As for `CCCCCCCCCCCC(=O)O` [DODECANOATE], the figure is 62.5 µM (≈ 12.5 µg/mL); as for `O=Cc1ccc(O)cc1` [4-HYDROXYBENZALDEHYDE], 369 µM (≈ 45 µg/mL); as for `CC(=O)c1ccc(C)o1`, 323 µM (≈ 40 µg/mL).
As for `COc1cc(OC)c2c(c1)O[C@H](c1ccc(O)c(OC)c1)[C@H](O)C2`, the figure is 151 µM (≈ 50.1 µg/mL); as for `COc1cc([C@H]2OC[C@H]3[C@@H]2CO[C@@H]3c2cc(OC)c(O)c(OC)c2)cc(OC)c1O` (racemic) [SYRINGARESINOL], 239 µM (≈ 100 µg/mL).
For the compound `O=C(O)c1ccc(O)c(O)c1` [PROTOCATECHUIC ACID], it took 649 µM (≈ 100 µg/mL) to inhibit growth (MIC).
As for `COc1cc(C=O)cc(OC)c1O` [SYRINGALDEHYDE], the figure is 137 µM (≈ 25 µg/mL).
The same measure for `C#CCCCCCCCCC/C=C1/C(=O)O[C@@H](C)[C@H]1O` [LINCOMOLIDE B]: 10.2 µM (≈ 2.83 µg/mL); for `O=C(O)c1ccccc1` [BENZOIC ACID]: 328 µM (≈ 40 µg/mL); for `CCCCCCCCCCCCCCCCCCCCCCCCCCCC(O)O` [KOTODIOL]: 117 µM (≈ 50.1 µg/mL).
As for `C=C1OC(=O)/C(=C/CCCCCCCCCCCCC)[C@@H]1O` [ISOOBTUSILACTONE A], the figure is 22.5 µM (≈ 6.93 µg/mL); as for `CCCCCCCCCCCCC/C=C1/C(=O)O[C@@]2(C)O[C@H](CCCCCCCCCCCCC)O[C@@H]12` [KOTOLACTONE A], 40.1 µM (≈ 20.9 µg/mL); as for `COc1cc(C=O)ccc1O` [VANILLIN], 82.2 µM (≈ 12.5 µg/mL).
